ChEMBL document CHEMBL1136489 (Bioorg Med Chem Lett, 2003)

What was measured:
Format in all cases: protein-complex assay
[1] = biological target: Protein farnesyl/geranylgeranyl transferase (Homo sapiens) (UniProt P49354+P49356+P53609); assay: Selectivity for Geranylgeranyl protein transferase I compared to farnesyl protein transferase
[2] = biological target: Protein farnesyltransferase (Homo sapiens, UniProt P49354+P49356); assay: In vitro inhibition of farnesyl protein transferase
In short: (§1)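 Cell-free enzyme inhibition assay, run as previously described with modifications.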

[3] = biological target: Geranylgeranyl transferase type I (Homo sapiens, UniProt P49354+P53609); assay: In vitro inhibition of Geranylgeranyl protein transferase I; in short: as §1

SMILES | Selectivity [1] | IC50 [2] [nM] | IC50 [3] [nM]
CCC(C(=O)NOC/C=C(\C)CC/C=C(\C)CC/C=C(\C)CCC=C(C)C)P(=O)(O)O (stereo unspecified) | > 68 | > 10000 | 146
CC(C)=CCC/C(C)=C/CC/C(C)=C/CC/C(C)=C/CNC(=O)C(C)P(=O)(O)O (stereo unspecified) | > 90 | > 10000 | 111
CC(C)=CCC/C(C)=C/CC/C(C)=C/CC/C(C)=C/CNC(=O)CP(=O)(O)O | 18 | 5000 | 275

More lines, in order of falling IC50 [3], values ahead:

Selectivity [1] | IC50 [2] [nM] | IC50 [3] [nM] | SMILES
> 18 | > 10000 | 566 | CCC(C(=O)NC/C=C(\C)CC/C=C(\C)CC/C=C(\C)CCC=C(C)C)P(=O)(O)O (stereo unspecified)
> 66 | > 10000 | 151 | CC(C)=CCC/C(C)=C/CC/C(C)=C/CC/C(C)=C/CONC(=O)C(C)P(=O)(O)O (stereo unspecified)
– | – | 66 | CC(C)=CCC/C(C)=C/CC/C(C)=C/CC/C(C)=C/CONC(=O)CP(=O)(O)O
